Results on 19 compounds are retold here after ChEMBL document CHEMBL3352720, “Novel alkylphospholipid-DTC hybrids as promising agents against endocrine related cancers acting via modulation of Akt-pathway” (Eur J Med Chem, 2014).

Assay [1] deals with MCF7. Put plainly: Induction of mitochondrial membrane potential loss in human MCF7 cells assessed as increase in JC1 dye monomer green fluorescence incubated for 24 hrs by JC1 dye based flow cytometry (reference value: 1.78%). It is filed as functional.
The next assay has as its system MDA-MB-231. The assay can be described thus: Antiproliferative activity against human MDA-MB-231 cells assessed as inhibition of cell proliferation incubated for 18 hrs followed by MTT addition for 4 hrs by MTT assay. It is filed as functional, cell-based. The essentials:
(§1)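 MTT assay. Cells were grown in DMEM with 10% FBS at 37 °C, 5% CO2, 90% relative humidity. 1 × 10⁴ cells per well were seeded and held 24 h, then exposed to compounds diluted in culture medium for 18 h. MTT (5 mg/mL stock) was added for a further 4 h.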
For orientation: Tetrazolium dyes change colour on reduction, which living cells bring about.

For assay [2], the system named is MCF7. Put plainly: Antiproliferative activity against human MCF7 cells assessed as inhibition of cell proliferation incubated for 18 hrs followed by MTT addition for 4 hrs by MTT assay. It is filed as functional, cell-based. A digest of the protocol:
as §1

Assay [3] can be described thus: Antiproliferative activity against human PC3 cells assessed as inhibition of cell proliferation incubated for 18 hrs followed by MTT addition for 4 hrs by MTT assay. It is filed as functional, cell-based. As to conditions: PC-3. The essentials:
as §1

A short description of assay [4]: Antiproliferative activity against human DU145 cells assessed as inhibition of cell proliferation incubated for 18 hrs followed by MTT addition for 4 hrs by MTT assay. It is filed as functional, cell-based. The note with it: DU-145. A digest of the protocol:
as §1

Assay [5] has as its system MCF7. Put plainly: Induction of cell cycle arrest in human MCF7 cells assessed as accumulation at G0/G1 phase incubated for 24 hrs by propidium iodide staining based FACS assay (reference value: 53.32%). It is filed as functional. For orientation: Flow cytometry measures light scatter and fluorescence of single cells or particles in a stream.
In assay [6] the test system is MCF7. Put plainly: Induction of cell cycle arrest in human MCF7 cells assessed as accumulation at S phase incubated for 24 hrs by propidium iodide staining based FACS assay (reference value: 45.21%). It is filed as functional.
The subject of assay [7] is MCF7. Put plainly: Induction of cell cycle arrest in human MCF7 cells assessed as accumulation at G2/M phase incubated for 24 hrs by propidium iodide staining based FACS assay (reference value: 1.47%). It is filed as functional.
Assay [8] deals with MCF7. The assay can be described thus: Induction of cell cycle arrest in human MCF7 cells assessed as accumulation at sub-diploid phase incubated for 24 hrs by propidium iodide staining based FACS assay (reference value: 7.26%). It is filed as functional.
Assay [9] has as its system MCF7. Put plainly: Induction of apoptosis in human MCF7 cells assessed as viable cells level incubated for 24 hrs by annexin-V and propidium iodide staining based flow cytometry (reference value: 89.58%). It is filed as functional.
Assay [10] concerns MCF7. The assay can be described thus: Induction of apoptosis in human MCF7 cells assessed as early apoptotic cells level incubated for 24 hrs by annexin-V and propidium iodide staining based flow cytometry (reference value: 6.42%). It is filed as functional.
Assay [11] has as its system MCF7. The assay can be described thus: Induction of apoptosis in human MCF7 cells assessed as late apoptotic cells level incubated for 24 hrs by annexin-V and propidium iodide staining based flow cytometry (reference value: 1.85%). It is filed as functional.
Assay [12] deals with MCF7. The assay can be described thus: Induction of apoptosis in human MCF7 cells assessed as necrotic cells level incubated for 24 hrs by annexin-V and propidium iodide staining based flow cytometry (reference value: 2.15%). It is filed as functional.
The subject of the next assay is HEK293. The assay can be described thus: Antiproliferative activity against HEK293 cells assessed as inhibition of cell proliferation incubated for 18 hrs followed by MTT addition for 4 hrs by MTT assay. As to conditions: Homo sapiens. It is filed as cell-based. The essentials:
as §1

For orientation: IC50 means the concentration that gives 50% inhibition.

On to `CCCCCCCCCCCCCCCCOP(=O)([O-])OCC[N+](C)(C)C` [MILTEFOSINE], for which the Activity in the assay on MCF7 [1] turned out to be 50.05%; in the assay on MCF7 [5], 64.8%; with MCF7 [6], 33.07%; in the assay with MCF7 [7] it was 2.14%; in the assay with MCF7 [8], 3.48%; in the assay on MCF7 [9], 43.6%. Besides, the results for the Activity in the assay on MCF7 [10], in the assay with MCF7 [11] and in the assay on MCF7 [12] were 44.84%, 9.43% and 2.15%, respectively. The IC50 with MDA-MB-231 amounted to 2.08 µM; in the assay with MCF7 [2], 34.7 µM; in assay [3], 19.9 µM; in [4], 25.8 µM.

For the compound `CCCCCCCCCCOP(=O)(O)OCCSC(=S)N1CCCC1`, the concentration for half-maximal inhibition (IC50) in the assay with MDA-MB-231 was 67 µM; with MCF7 [2], 70 µM; with HEK293 it was over 100 µM; in assay [3] it was 56.1 µM; in [4], 46.1 µM.

With `CCCCCCOP(=O)(O)OCCSC(=S)N1CCCCCC1`, the half-maximal inhibitory concentration (IC50) with MDA-MB-231 is 17.2 µM; in the assay with MCF7 [2], 55 µM; in the assay on HEK293, 70.5 µM; in [3], over 100 µM; in assay [4], 77.4 µM.

Regarding `CCCCCCOP(=O)(O)OCCSC(=S)N1CCN(C)CC1`, the IC50 with MDA-MB-231 is 73 µM; in the assay on MCF7 [2], 58 µM; in the assay on HEK293 it was over 100 µM; in assay [3] it was over 100 µM; in [4], over 100 µM.

In the case of `CCCCCCCCOP(=O)(O)OCCSC(=S)N1CCCCCC1`, the concentration for half-maximal inhibition (IC50) in the assay on MDA-MB-231 was 27 µM; in the assay with MCF7 [2] it was 78 µM; in the assay with HEK293, over 100 µM; in assay [3] it was 56.8 µM; in assay [4], 59.1 µM.

As for `CCCCCCCCOP(=O)(O)OCCSC(=S)N1CCCCC1`, the IC50 in the assay with MDA-MB-231 was 11.9 µM; with MCF7 [2], 26 µM; with HEK293, 69 µM; in assay [3], over 100 µM; in assay [4], over 100 µM.

Turning to `CCCOP(=O)(O)OCCSC(=S)N1CCCC1`, the 50% inhibitory concentration (IC50) with MDA-MB-231 is 67 µM; in the assay with MCF7 [2], 73 µM; in the assay on HEK293, over 100 µM; in [3], over 100 µM; in assay [4], over 100 µM.

In the case of `CCCCCCCCCCCCCCCCOP(=O)(O)OCCSC(=S)N1CCCCCC1`, the IC50 in the assay with MDA-MB-231 was over 100 µM; in the assay on MCF7 [2], over 100 µM; with HEK293, over 100 µM; in assay [3], 32.1 µM; in [4], 17.6 µM.

Consider `CCCCCCCCCCOP(=O)(O)OCCSC(=S)N1CCN(C)CC1`, for which the concentration for half-maximal inhibition (IC50) is 29 µM with MDA-MB-231; 99.6 µM in the assay with MCF7 [2]; over 100 µM with HEK293; 80 µM in assay [3]; 82.3 µM in [4].

On to `CCCOP(=O)(O)OCCSC(=S)N1CCCCCC1`, for which the half-inhibitory concentration (IC50) was 38 µM with MDA-MB-231; 74 µM in the assay with MCF7 [2]; 54 µM with HEK293; over 100 µM in assay [3]; 86.1 µM in assay [4].

With `CCCCCCCCOP(=O)(O)OCCSC(=S)N1CCCC1`, the IC50 in the assay on MDA-MB-231 is 69 µM; with MCF7 [2], 53 µM; with HEK293, 28.3 µM; in assay [3] it was over 100 µM; in [4] it was 47.1 µM.

Turning to `CCCCCCCCCCCCCCCCOP(=O)(O)OCCSC(=S)N1CCN(C)CC1`, the IC50 was over 100 µM in the assay with MDA-MB-231; over 100 µM in the assay with MCF7 [2]; over 100 µM with HEK293; 95.2 µM in [3]; 49.3 µM in [4].

As for `CCCOP(=O)(O)OCCSC(=S)N1CCCCC1`, the IC50 in the assay on MDA-MB-231 is 68 µM; in the assay on MCF7 [2], over 100 µM; in the assay on HEK293 it was over 100 µM; in [3] it was over 100 µM; in assay [4], over 100 µM.

`CCCOP(=O)(O)OCCSC(=S)N1CCN(C)CC1`: the IC50 with MDA-MB-231 was 62 µM; with MCF7 [2], 59 µM; in the assay on HEK293 it was 39.6 µM; in assay [3], over 100 µM; in [4], over 100 µM.

Turning to `CCCCCCCCCCCCCCCCOP(=O)(O)OCCSC(=S)N1CCCC1`, the IC50 in the assay with MDA-MB-231 was 69 µM; in the assay with MCF7 [2] it was 72 µM; with HEK293, over 100 µM; in assay [3], 65.7 µM; in assay [4] it was 28.9 µM.

For `CCCCCCOP(=O)(O)OCCSC(=S)N1CCCC1`, the IC50 with MDA-MB-231 is 54 µM; in the assay with MCF7 [2] it was 100 µM; with HEK293 it was over 100 µM; in [3], over 100 µM; in assay [4], over 100 µM.

Turning to `CCCCCCOP(=O)(O)OCCSC(=S)N1CCCCC1`, the IC50 with MDA-MB-231 was 85 µM; in the assay with MCF7 [2], 62 µM; with HEK293, over 100 µM; in [3], over 100 µM; in [4] it was over 100 µM.

On to `CCCCCCCCCCOP(=O)(O)OCCSC(=S)N1CCCCCC1`, for which the IC50 with MDA-MB-231 came to 11.4 µM; in the assay on MCF7 [2], 43.3 µM; in the assay on HEK293, 70 µM; in assay [3], 32.9 µM; in assay [4], 23.9 µM.

For the compound `CCCCCCCCOP(=O)(O)OCCSC(=S)N1CCN(C)CC1`, the concentration for half-maximal inhibition (IC50) in the assay with MDA-MB-231 was 58.5 µM; in the assay on MCF7 [2], 46 µM; in the assay with HEK293 it was 86 µM; in [3] it was over 100 µM; in assay [4], over 100 µM.
